# Shown are actives, neighbours in structure and some others; about 1.7% of the full set was active somewhere.
# SUMO1-SIM PPI: alters human SUMO1 binding to SIM partners; inhibition, % at 20 µM; P63165; hit rate 0.33% among 360,000; SUMO1 binding to a labelled peptide, TR-FRET, 1 h; in the data active means inhibition above about 37%
# STEP inh: STEP (human) phosphatase inhibition; P54829; recombinant STEP, OMFP fluorogenic substrate, fluorescence; inhibition, % at 20 µM; hit rate 0.25% among 360,000; AID 588621;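 active means inhibition at 20 µM, scaled per plate between control wells, above about 37%, limit read from the data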;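 further: 0% = DMSO with enzyme and substrate and 100% = substrate only without enzyme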
#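 Measure: Control-normalized % inhibition with plate pattern correction | Test system: STEP phosphatase, cell-free reaction | Medium: pH 6.0 Bis-Tris with DTT and Tween 20 | Technique: Fluorescence, 480/540 nm | Times: Reaction 20 min, ambient temperature | Doses: Single compound dose of 20 µM, 1% DMSO final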
# LMPTP block: LMPTP (human) inhibition. recombinant LMPTP-A, OMFP fluorogenic substrate, fluorescence intensity. inhibition, % at 20 µM. hit rate 0.22% among 360,000. AID 651560;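 active means compounds that cut the enzyme signal by at least half of the control window in the single-dose screen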;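 further: plate controls were DMSO wells with enzyme plus substrate for no effect and substrate without enzyme for full effect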
#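 test system = LMPTP-A | amount = 0.625 nM LMPTP-A final | reagent = fluorogenic phosphatase substrate OMFP at 400 µM final | incubation = 50 min at room temperature | benchmarks = no-enzyme low control, uninhibited high control | medium = Bis-Tris pH 6.0, DTT, detergent | signal = fluorescence intensity of OMFP turnover product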
# Scp-1 inhibitor: inhibitors of human Scp-1 phosphatase. Q9GZU7. Recombinant Scp1, phosphopeptide, malachite green phosphate absorbance. inhibition, % at 20 µM. hit rate 0.88% among 340,000. AID 493091;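 active means inhibition above about 50% at 20 µM, limit read from the data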;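 further: plate controls were DMSO wells with enzyme for no effect and wells lacking enzyme for full effect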
#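 Material – SCP-1 phosphatase catalytic domain, residues 76-261 · Buffer or medium – Acidic Tris acetate buffer with magnesium and detergent · Also added – Phospho 17-mer peptide substrate · Compound – single 20 µM dose, 1% DMSO · Times – 45 min room-temperature reaction, 5 min colour, 30 min stabiliser · Technique – Phosphate-binding colour reagent, absorbance read at 630 nm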
# DNMT1 block: inhibitors of human DNMT1; DNMT1 molecular beacon, Hinp1I cleavage, fluorescence; inhibition (reported as % activation of signal), % at 10 µM; hit rate 0.83% among 360,000; P26358; in the data active means inhibition above about 50%
# Beacon interf DR: shows spectral interference in the DNMT1 beacon assay | 200 tested, under 10 active | IC50, µM | shares compounds with DNMT1 block | molecular beacon fluorescence, spectral interference counter-screen | AID 602382; call rule not given here
# DNMT1 confirm: DNMT1 inhibition confirmation, single concentration. hit rate 8% among 2,300. inhibition, % at 10 µM. shares compounds with DNMT1 block. DNMT1 molecular beacon HinP1I cleavage, fluorescence. AID 602385;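 active means average inhibition of at least 30% in the single-concentration confirmation test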
# DNMT1 interf: shows spectral interference in the DNMT1 beacon assay. shares compounds with DNMT1 block. DNMT1 molecular beacon spectral interference counterscreen, fluorescence 485/520. activation (fluorescence interference), % at 10 µM. hit rate 1% among 2,300;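 active means activation of at least 30% at 10 µM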;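 further: DNMT1 catalytic domain with a HinP1I cleavage step and a FAM/dabcyl DNA beacon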
# Numbers without * were called inactive; . = not tested or not shown.
SMILES,SUMO1-SIM PPI,STEP inh,LMPTP block,Scp-1 inhibitor,DNMT1 block,DNMT1 confirm,DNMT1 interf,others
CC(=O)Nc1ccc(S(=O)(=O)NC(C)C(=O)OCC(=O)Nc2ccc(F)cc2Cl)cc1 (centres undefined),-5,0,-2,.,-4,.,.,
C=C(C)C(=O)Nc1cccc(C2=NOC3(C2)C[C@@H](C(N)=O)N(C(=O)/C=C/C=C/C)C3)c1 (some centres undefined),105*,11,0,75*,105*,90*,-3,Beacon interf DR=>99
O=C(CSc1nnc2ccccn12)Nc1cccc(-c2nc3ccccc3s2)c1,-2,2,3,-7,61*,1,-7,
CCN(C(=O)COC(=O)CCOc1ccc(C(C)(C)C)cc1)c1c(N)n(Cc2ccccc2)c(=O)[nH]c1=O,1,-2,-1,-5,63*,-1,4,
Cc1cccc2sc(NNC(=O)c3cc(-c4cccs4)nc4ccccc34)nc12,2,0,1,7,69*,2,1,
COCCNCCCCSc1ccc(Cl)cc1,-2,-1,-2,1,75*,0,0,
Cn1c(N)c(C(=O)COC(=O)c2ccccc2C(=O)c2ccc(Cl)c([N+](=O)[O-])c2)c(=O)n(C)c1=O,-10,4,2,-10,3,.,.,
CCOC(=O)[C@]12CCCC=C1N(Cc1ccco1)C(=O)[C@H](CC(=O)NCCCN1CCCC1=O)C2,4,.,-1,.,.,.,.,
O=C1C2CC=C(Cl)CC2C(=O)N1CCCCCCN1C(=O)C2CC=C(Cl)CC2C1=O (centres undefined),24,5,4,71*,61*,10,0,
CCC(=O)N1CCc2cc(S(=O)(=O)CCC(=O)N(C)c3ccc(OC)cc3OC)ccc21,-2,0,-2,-5,-1,.,.,
COC(=O)CNC(=O)CCc1nnc(C2(c3ccc(Cl)cc3)CCC2)o1,10,-1,-1,1,58*,2,-1,
O=C(N/N=C/C(Br)=C/c1ccccc1)c1ccncc1,-28,-2,0,-11,-5,.,.,
O=C(Nc1ccc(NC(=O)c2sc3ccccc3c2Cl)cc1Cl)c1ccco1,-1,5,-2,-2,75*,0,-2,
Oc1ccc(Cl)c2cccnc12,-4,0,0,-2,6,.,.,
CCCn1c(SCC(=O)Nc2ccc(F)c(Cl)c2)nc(O)cc1=O,3,3,1,-8,-4,.,.,
COc1ccc(CCn2c(-c3ccc(F)cc3)nc3c(c(=O)c4ccccc4n3C)c2=O)cc1OC,-28,5,3,-15,31,.,.,
COc1ccc2c3c([nH]c2c1)C(C)N(CCC(=O)NN)CC3 (centres undefined),-3,8,0,-6,64*,4,4,
COc1ccc(/C=C/C(=O)OCc2cc(=O)n3c(n2)sc2ccccc23)cc1,-5,3,3,-2,6,.,.,
O=C(CSc1ccccc1)Nc1ccc(N2CCOCC2)c(F)c1,6,2,1,1,0,.,.,
CN(CCc1ccccc1)C(C(=O)Nc1ccc2c(c1)OCCO2)C1CC1 (centres undefined),-2,-1,-1,.,3,.,.,
CCC(NC(=O)c1cccc(Cn2nc(C)c([N+](=O)[O-])c2C)c1)c1ccc(C(C)C)cc1 (centres undefined),1,0,5,0,55*,2,5,
COC(=O)c1ccccc1NC(=O)c1ccc2c(c1)OCCCO2,4,-1,2,-9,2,.,.,
COC(=O)c1ccc(-c2nc3cc(Cl)c(N)cc3s2)cc1,1,-2,-1,-4,56*,1,7,
Cc1ccc(C(=O)NCc2ccc(F)cc2)cc1NC1=NC2CS(=O)(=O)CC2S1 (centres undefined),1,2,-1,-10,0,.,.,
CC1CCCCN1S(=O)(=O)c1ccc(S(=O)(=O)N2CCN(c3ccc(F)cc3)CC2)cc1 (centres undefined),2,1,-3,-4,52*,3,3,
SMILES,SUMO1-SIM PPI,STEP inh,LMPTP block,Scp-1 inhibitor,DNMT1 block,DNMT1 confirm,DNMT1 interf,others
O=C(OC1CCOC1=O)c1ccccc1C(=O)c1ccc(Cl)c([N+](=O)[O-])c1 (centres undefined),-21,-3,1,18,12,.,.,
CN1CCN(c2ccc(CNC(=O)c3ccc(-c4ccnn4C)c4ccoc34)cc2)CC1,-5,-2,6,.,75*,4,3,
COc1ccc(NC(=O)c2cc3c(=O)n(C)c4ccccc4c3s2)cc1OC,4,-4,1,-3,75*,2,-2,
Cc1cccc(C)c1N1C(=O)c2ccccc2NC(=O)C1C(=O)NCCc1ccccc1 (centres undefined),-4,.,-1,.,.,.,.,
O=S1(=O)N=C(c2ccccc2)C=C(c2ccccc2)N1,1,0,-2,-1,3,.,.,
CN(Cc1ccc(C(C)(C)C)cc1)C(=O)Cc1ccc(S(=O)(=O)N2CCOCC2)s1,1,2,1,-13,71*,3,3,
CN(C(=O)COC(=O)c1ccc2c(c1)OCCO2)C1CCCCC1,2,-2,0,-2,1,.,.,
C=CCn1c(SCC(=O)NC(=O)NCc2ccco2)nc2sc(CC)cc2c1=O,3,3,10,39,62*,6,2,
Cc1cccc(NC(=S)N(CCCN2CCOCC2)C(C)c2cc3ccccc3o2)c1C (centres undefined),2,3,-2,-6,54*,1,-1,
CCN(C(=O)c1cc2c(=O)[nH]c3ccc(C)cc3c2s1)c1ccccc1F,18,3,-2,3,63*,-1,-2,
COCC(=O)N(C)C[C@H]1N[C@@](C)(C(=O)OC)[C@H]2C(=O)N(C)C(=O)[C@@H]12,5,-9,-1,0,86*,0,3,
Cn1c(=O)c(Nc2ccc(O)cc2)c2c3c(cccc31)C(=O)c1ccccc1-2,-9,8,6,32,62*,12,8,
COc1ccc(/C=N/Nc2ccc([N+](=O)[O-])cc2S(=O)(=O)N2CCN(C)CC2)cc1,6,-15,-1,2,56*,1,6,
